Screening results deposited in PubChem by several laboratories.
MC4R ag barr: MC4R agonists recruiting beta-arrestin, primary screen, cell-based, luminescence, agonist arm of biased-ligand search. Melanocortin receptor 4 (Homo sapiens), P32245. U2OS MC4R beta-arrestin complementation; percent of melanotan II response, DMSO zero. activation, % at 8.9 µM. 0.98% of 360,000 active;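 active means activation above a per-plate cutoff, the mean activation of sample wells on that plate plus 3 SD, cut at about 8% in these data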
NTR1 agonist: agonists of human NTR1, primary screen, imaging, U2OS cells, beta-arrestin-GFP, high content; Neurotensin receptor type 1 (Homo sapiens), P30989; NTR1-U2OS beta-arrestin-GFP spot imaging, agonist mode; activation, % at 20 µM; 0.17% of 330,000 active; AID 493036, 2011;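 active means activation at or above 40% of the spot to cytoplasm intensity ratio, with at least 20 cells analyzed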
MC4R antagonist: MC4R antagonists of cAMP signaling, primary screen, cell-based, TR-FRET, antagonist arm of biased-ligand search | MC4R-expressing cells, MTII-stimulated cAMP, LANCE TR-FRET | inhibition, % at 6.5 µM | AID 540295, 2011 | 0.48% of 360,000 active | Melanocortin receptor 4 (Homo sapiens), P32245;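 active means inhibition above its plate's cutoff, the mean of tested wells on that plate plus 3 SD, cut at about 29% in these data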
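material = U2OS cells stably expressing human melanocortin 4 receptor (MC4R) | also added = Melanotan II challenge | dosing = single nominal compound dose of 6.5 µM | detection = TR-FRET with Eu-cAMP and labeled anti-cAMP, 671 nm | replication = singlicate | timing = compound 30 min, challenge 1 h, detection 1 h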
sPLA2-III inh: human group III sPLA2 inhibitors, primary screen, biochemical, QFRET, BODIPY PC-A2 liposome substrate; Group 3 secretory phospholipase A2 (Homo sapiens), Q9NZ20; QFRET BODIPY PC-A2 liposome hydrolysis, fluorescence; inhibition, % at 12.2 µM; 0.56% of 370,000 active; AID 743126, 2013;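 active means inhibition above mean plus 3 SD of compounds lying within the high and low control bounds, cut at about 19% in these data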
Target sequence (Q9NZ20 whole entry, looked up): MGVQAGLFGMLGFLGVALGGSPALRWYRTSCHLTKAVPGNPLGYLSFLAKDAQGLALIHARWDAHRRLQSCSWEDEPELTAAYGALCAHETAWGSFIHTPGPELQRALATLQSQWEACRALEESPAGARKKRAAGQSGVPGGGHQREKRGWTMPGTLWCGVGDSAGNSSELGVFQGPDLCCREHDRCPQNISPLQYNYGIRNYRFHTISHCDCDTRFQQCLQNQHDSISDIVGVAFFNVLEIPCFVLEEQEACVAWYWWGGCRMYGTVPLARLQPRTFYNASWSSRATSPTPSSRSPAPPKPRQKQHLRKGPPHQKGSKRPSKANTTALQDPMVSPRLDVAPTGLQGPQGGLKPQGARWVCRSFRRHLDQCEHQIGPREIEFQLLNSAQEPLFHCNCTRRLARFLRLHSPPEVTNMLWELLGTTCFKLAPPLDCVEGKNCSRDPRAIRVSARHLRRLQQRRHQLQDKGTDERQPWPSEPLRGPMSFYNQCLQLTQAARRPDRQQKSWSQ
A1 inh: caspase 3/7 activation in MEF A1-2A-BIM cells, primary screen, A1 inhibitor project, cell-based, luminescence, HTS. AID 2462, 2010. caspase activation, % (no concentration beside the values). 0.066% of 330,000 active. Caspase-Glo 3/7 luminescence, 3 h; percent of clofoctol response, vehicle zero;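 active means over half of replicate activation scores above 10%, or exactly half above 10 with the replicate mean above 10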
Granule exo inh: LAMP-1 surface exposure blockers, TALL-104 cells – cell-based, flow cytometry, MLPCN library, primary screen; inhibition, % at 10 µM; TALL-104 LAMP-1 surface exposure; cells stimulated with thapsigargin and PMA; AID 651702, 2012; 0.66% of 360,000 active;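 active means inhibition above about 55%, limit read from the data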
NTR1 ag conf: NTR1 agonists, single-dose retest, confirmation, imaging, U2OS cells, beta-arrestin-GFP, single concentration. shares compounds with NTR1 agonist. 38% of 480 active. activation, % at 20 µM. NTR1-U2OS beta-arrestin-GFP translocation imaging;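 active means mean activation at 20 µM of at least 40%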
cAMP nonselect: nonselective cAMP signaling inhibitors, parental cells, counter-screen for MC4R biased antagonist project, cell-based, TR-FRET, U2OS, forskolin, triplicate; shares compounds with MC4R antagonist; LANCE TR-FRET; inhibition, % at 6.5 µM; 26% of 1,600 active; AID 602193, 2012;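 active means mean inhibition over triplicates above the low-control well mean plus 3 SD, set per campaign, cut at about 13% in these data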;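 further: signal is single emission at 671 nm which falls as cellular cAMP rises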
MC4R antag conf: MC4R cAMP antagonists, retest, confirmation, cell-based, TR-FRET | MC4R-expressing cells, MTII-stimulated cAMP | shares compounds with MC4R antagonist | inhibition, % at 6.5 µM | 27% of 1,600 active; in the data active means inhibition above about 29%
Granule exo CP1: inhibitors of lytic granule exocytosis, confirmation, TALL-104 cells, flow cytometry, Cherry Pick01. inhibition, % at 10 µM. AID 651954, 2012. shares compounds with Granule exo inh. LAMP-1 externalization; stimulated with PMA plus thapsigargin. 11% of 1,500 active; in the data active means inhibition above about 60%
Of the large screens only hits and unclear results are named; the others gave an inactive call (follow-up assays come after a bar, where shown). In the library only some 2.5% were active in any assay of this set; here they are far more common.

CCCc1cc(=O)oc2c3c(c4c(c12)OC(C)(C)C=C4)OC(C)C(C)C3O (stereo not given)	MC4R antagonist 30 | cAMP nonselect inactive | MC4R antag conf inactive
O=C(COc1ccc(NS(=O)(=O)c2ccc(F)cc2)cc1)N1CCOCC1	none
CCC(=O)NC(Cc1ccccc1)c1nc2ccccc2[nH]1 (stereo not given)	none
FC(F)Oc1ccc(-n2cc(-c3ccc(Cl)cc3)[n+]3c2CCCCC3)cc1	MC4R antagonist 28.7 | cAMP nonselect inactive | MC4R antag conf inactive
COC(=O)CSc1ccc(C#N)c(SCC(=O)OC)c1	MC4R antagonist 35.2 | cAMP nonselect 16.9 | MC4R antag conf inactive
COC(=O)c1cc(C(C)c2c[nH]c3ccccc23)n2ccccc12 (stereo not given)	none (no result: MC4R ag barr, NTR1 agonist, MC4R antagonist, A1 inh, Granule exo inh)
CCCC1=[N+](CC(=O)c2ccccc2)CCn2cccc21	MC4R antagonist 29 | cAMP nonselect inactive | MC4R antag conf inactive
CCn1c(C)nc2cc(C(=O)N/N=C(\C)c3ccc(OC)cc3O)ccc21	MC4R antagonist 33.9 (no result: NTR1 agonist, A1 inh) | cAMP nonselect inactive | MC4R antag conf inactive
O=C(C1CCN(c2cncnc2)CC1)N1CCOCC1	none (no result: MC4R ag barr, NTR1 agonist, MC4R antagonist, A1 inh, Granule exo inh)
CCOc1ccc(Cl)cc1S(=O)(=O)N1CCC(C(=O)NCc2cccnc2)CC1	none
CC1CC(Nc2ccccc2)c2ccccc2N1C(=O)c1ccncc1 (stereo not given)	MC4R antagonist 33.6 | cAMP nonselect inactive | MC4R antag conf inactive
Clc1ccc(-c2nnc3n2CCCCS3)cc1	MC4R antagonist 35 | cAMP nonselect inactive | MC4R antag conf inactive
O=C(c1ccc(Br)cc1)C(CN1CCOCC1)c1ccccc1 (stereo not given)	NTR1 agonist 59.7, MC4R antagonist 41.0, Granule exo inh 66.7 | NTR1 ag conf 71.0 | cAMP nonselect inactive | MC4R antag conf inactive | Granule exo CP1 inactive
O=C(NCc1ccco1)C(c1ccccc1)N(C(=O)Cc1cccs1)c1cccnc1 (stereo not given)	MC4R antagonist 29 | cAMP nonselect inactive | MC4R antag conf inactive
Cc1ccc(-c2nc(=S)c3c(n2Cc2ccco2)CCCC3)cc1	none (no result: NTR1 agonist, A1 inh)
CCOc1cccc(C2/C(=C(/O)c3ccc4c(c3)CC(C)O4)C(=O)C(=O)N2CCN2CCOCC2)c1 (stereo not given)	MC4R antagonist 38.1 | cAMP nonselect inactive | MC4R antag conf inactive
C=CCn1c(C)cc(/C([O-])=C(/C(=S)Nc2ccc(OC(F)F)cc2)[n+]2ccc(N(C)C)cc2)c1C	MC4R antagonist 28.6 | cAMP nonselect inactive | MC4R antag conf inactive
O=C(NC(=S)Nc1cccc(O)c1)c1cncc(Br)c1	none
Cc1ccc2nsnc2c1NS(=O)(=O)c1c(C)ccc2nsnc12	none
O=S(=O)(NC1=NCCC1)c1ccc(F)cc1F	MC4R antagonist 29 | cAMP nonselect inactive | MC4R antag conf inactive
OC(c1ccccc1)(c1ccccc1)C1CCN(CCCOc2ccc(-c3ccncc3)cc2)CC1	none (no result: MC4R ag barr, NTR1 agonist, MC4R antagonist, A1 inh, Granule exo inh)
O=C(COC(=O)/C=C/c1ccco1)NC1CCCCC1	none
COC(=O)[C@]12C[C@H](CC(=O)N3CCOCC3)C(=O)N(Cc3ccc4c(c3)OCO4)C1=C[C@H](C(C)(C)C)O[C@@H]2C	none (no result: MC4R ag barr, NTR1 agonist, MC4R antagonist, A1 inh, Granule exo inh)
COc1cc(OC)c(NC(=O)C(=O)CC(=O)c2ccc(C)cc2C)cc1Cl	none
Cc1ccc(NC(=O)CNc2cccc(S(=O)(=O)N3CCOCC3)c2)cc1F	none
CCOC(=O)CSc1nnc(NCC(=O)OC(C)C)c(=O)[nH]1	MC4R antagonist 35 | cAMP nonselect 18 | MC4R antag conf inactive
CCOC(=O)c1c(C)n(C)c2ccc(O)c(CN3CCCCC3)c12	none
C[C@H](NC(=O)c1[nH]cnc1C(=O)Nc1ccc(CNC(=O)OC(C)(C)C)cc1)C(=O)OCc1ccccc1	MC4R antagonist 29.0 | cAMP nonselect inactive | MC4R antag conf inactive
Cc1cc(N2CCN(C(=O)Oc3ccc(-c4ccccc4)cn3)CC2)c2ccccc2n1	none (no result: MC4R ag barr, NTR1 agonist, MC4R antagonist, A1 inh, Granule exo inh)
Cc1cc(-n2c(SCC(=O)Nc3ccc(F)c(F)c3)nc3n[nH]c(C)c3c2=N)ccc1Cl	none
O=C(NCC(=O)N1CCN(S(=O)(=O)/C=C/c2ccccc2)CC1)c1ccccc1F	none
C=C1C(=O)C23C(O)C1CCC2C12CCCC(C)(COC(C)=O)C1C(O)C3(O)OC2 (stereo not given)	MC4R antagonist 31 (no result: NTR1 agonist, A1 inh) | cAMP nonselect inactive | MC4R antag conf inactive
FC(F)(F)c1cccc(N2CCN(C(=S)NC3CCCCC3)CC2)c1	none
COC(=O)[C@]12C[C@H](CC(=O)NCC34CC5CC(CC(C5)C3)C4)C(=O)N(Cc3cccc4ccccc34)C1=C[C@H](C1CCCC1)O[C@@H]2C	none (no result: MC4R ag barr, NTR1 agonist, MC4R antagonist, A1 inh, Granule exo inh)
COC(=O)c1cc(C)oc1C	none (no result: MC4R ag barr, NTR1 agonist, MC4R antagonist, A1 inh, Granule exo inh)
